Measured values: ChEMBL document CHEMBL4610125, “Evaluation of Manassantin A Tetrahydrofuran Core Region Analogues and Cooperative Therapeutic Effects with EGFR Inhibition” (J Med Chem, 2020)
Active and inactive are the calls of the source. The calls are words filed in the database; no cut-off is given here.

Assays:
[1] = test system: HEK-293T; assay: Inhibition of HIF1 transactivation activity in HEK293T cells transfected with pGL3-5HRE-VEGF-luciferase at 0.01 to 1 uM incubated for 24 hrs under hypoxia condition by luciferase reporter gene assay; assay type: cell-based; details: Homo sapiens
Outline: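 HEK-293T cells were seeded at 5 × 10³/well, left 24 h, then co-transfected with a 5×HRE (human VEGF promoter) firefly luciferase plasmid and a pRL-SV40 Renilla plasmid. Cells were exposed to hypoxia (1% O₂) with serially diluted compound (0, 0.01, 0.1, 1 μM) for 24 h, with 10 μM 17-AAG as reference. Dual-Glo readout, with firefly normalized to Renilla. Three independent experiments.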

[2] = test system: Lewis lung carcinoma cell line; assay: animal or person; assay type: functional; details: Mus musculus, ip, read-out: TGI
[3] = test system: Lewis lung carcinoma cell line; assay: Antitumor activity against mouse LLC cells allografted in C57BL/6J mouse assessed as inhibition of tumor growth at 5 mg/kg, ip dosed every 3 days for 17 days starting from 2 days after inoculation and co-treated with 5 mg/kg, ip EGFR inhibitor gefitinib relative to control; assay type: functional; details: read-out: TGI
Outline: (§1)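 Male C57BL/6 mice, 5−6 weeks old, were given LLC cells (2 × 10⁵ in 200 μL serum-free medium) s.c. into the dorsal flanks on Day 0. From day 2, groups of n = 5 received 5 mg/kg i.p. […]. Tumor size was measured three times a week and tumor weight at sacrifice. Statistics were versus the vehicle control.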

[4] = test system: Lewis lung carcinoma cell line; assay: Antitumor activity against mouse LLC cells allografted in C57BL/6J mouse assessed as reduction tumor weight at 5 mg/kg, ip dosed every 3 days for 17 days starting from 2 days after inoculation relative to control; assay type: functional, organism-based; outline: as §1
[5] = test system: Lewis lung carcinoma cell line; assay: Antitumor activity against mouse LLC cells allografted in C57BL/6J mouse assessed as reduction of tumor weight at 5 mg/kg, ip dosed every 3 days for 17 days starting from 2 days after inoculation and co-treated with 5 mg/kg, ip EGFR inhibitor gefitinib relative to control; assay type: functional, organism-based; outline: as §1
[6] = Toxicity in C57BL/6J mouse allografted with mouse LLC cells assessed as effect on body weight at 5 mg/kg, ip dosed every 3 days for 17 days starting from 2 days after inoculation; assay type: organism-based, Lewis lung carcinoma; details: in vivo; outline: as §1
[7] = Toxicity in C57BL/6J mouse allografted with mouse LLC cells assessed as effect on body weight at 5 mg/kg, ip dosed every 3 days for 17 days starting from 2 days after inoculation and co-treated with 5 mg/kg, ip EGFR inhibitor gefitinib; assay type: organism-based, Lewis lung carcinoma; details: in vivo; outline: as §1

SMILES	inhibition [1]	further results
COc1ccc(C(=O)[C@@H](C)Oc2ccc([C@@H]3C[C@@H](C)[C@@H](c4ccc(O[C@H](C)C(=O)c5ccc(OC)c(OC)c5)c(OC)c4)O3)cc2OC)cc1OC	Dose-dependent effect	–
COc1ccc(C(=O)[C@@H](C)Oc2ccc(CC3(Cc4ccc(O[C@H](C)C(=O)c5ccc(OC)c(OC)c5)c(OC)c4)SCCCS3)cc2OC)cc1OC	inactive	–
COc1ccc(C(=O)[C@@H](C)Oc2ccc([C@@H]3CCC[C@H](c4ccc(O[C@H](C)C(=O)c5ccc(OC)c(OC)c5)c(OC)c4)O3)cc2OC)cc1OC	inactive	–
C=CCN1[C@H](c2ccc(O[C@H](C)C(=O)c3ccc(OC)c(OC)c3)c(OC)c2)CC[C@H]1c1ccc(O[C@H](C)C(=O)c2ccc(OC)c(OC)c2)c(OC)c1	inactive	–
COc1ccc(C(=O)[C@@H](C)Oc2ccc([C@@H]3CC[C@@H](c4ccc(O[C@H](C)C(=O)c5ccc(OC)c(OC)c5)c(OC)c4)O3)cc2OC)cc1OC	Dose-dependent effect	–
COc1ccc(C(=O)[C@@H](C)Oc2ccc(C3=C(c4ccc(O[C@H](C)C(=O)c5ccc(OC)c(OC)c5)c(OC)c4)CCC3)cc2OC)cc1OC	inactive	–
COc1ccc([C@@H](O)[C@@H](C)Oc2ccc([C@H]3O[C@H](c4ccc(O[C@H](C)[C@H](O)c5ccc(OC)c(OC)c5)c(OC)c4)[C@H](C)[C@H]3C)cc2OC)cc1OC	Active	inhibition in vivo at 5 mg/kg [2]: 30%; inhibition in vivo at 5 mg/kg [3]: 80%; Activity [4]: Active; Activity [5]: Active; Activity [6]: Non-Toxic; Activity [7]: Non-Toxic
COc1ccc(C(=O)[C@@H](C)Oc2ccc(-c3cccc(-c4ccc(O[C@H](C)C(=O)c5ccc(OC)c(OC)c5)c(OC)c4)n3)cc2OC)cc1OC	inactive	–
COc1ccc(C(=O)[C@H](C)Oc2ccc(/C=C/c3ccc(O[C@H](C)C(=O)c4ccc(OC)c(OC)c4)c(OC)c3)cc2OC)cc1OC	inactive	–
COc1ccc(C(=O)[C@@H](C)Oc2ccc([C@@H]3CC[C@@H](c4ccc(O[C@H](C)C(=O)c5ccc(OC)c(OC)c5)c(OC)c4)N3)cc2OC)cc1OC	Dose-dependent effect	–
COc1ccc(C(=O)[C@@H](C)Oc2ccc(-c3cccc(-c4ccc(O[C@H](C)C(=O)c5ccc(OC)c(OC)c5)c(OC)c4)c3)cc2OC)cc1OC	inactive	–
COc1cc2ncnc(Nc3ccc(F)c(Cl)c3)c2cc1OCCCN1CCOCC1	–	Activity [4]: Active
